Assay [1] can be described thus: Cytotoxicity against human SMMC-7221 cells assessed as reduction in cell viability after 48 hrs by MTS assay. The format is functional, cell-based. Particulars: SMMC-7221, 48 h. The essentials:
(§1)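 Cells (5 × 10^3 per well) were plated 12 h before treatment, then exposed continuously to compound for 48 h. MTS was added, with 1–4 h incubation at 37 °C and OD read at 490 nm. IC50 is the concentration cutting OD by 50% versus untreated cells, taken from dose–response curves. Values are the mean of three independent determinations.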

In another assay the test system is A549. As to the kind of experiment: Cytotoxicity against human A549 cells assessed as reduction in cell viability after 48 hrs by MTS assay. The format is functional, cell-based. The settings on record: A549, 48 h. The essentials: as §1
(In general: Tetrazolium assays rely on reduction of a dye to a coloured formazan, in cell work by metabolically active cells.)

Assay [2] has as its system MCF7. As to the kind of experiment: Cytotoxicity against human MCF7 cells assessed as reduction in cell viability after 48 hrs by MTS assay. The format is functional, cell-based. Particulars: MCF7, 48 h. A digest of the protocol: as §1
Another assay deals with SW480. Nature of the assay: Cytotoxicity against human SW480 cells assessed as reduction in cell viability after 48 hrs by MTS assay. The format is functional, cell-based. The settings on record: SW480, 48 h. A digest of the protocol: as §1
Assay [3] deals with MCF7. Nature of the assay: Potency index, ratio of cisplatin IC50 to compound IC50 for cytotoxicity against human MCF7 cells by MTS assay. The format is functional.

`COc1ccc(C(=O)C[n+]2cn(CCCN3C[C@@H]4Cc5ccc(Br)cc5[C@@H]4c4cccc(OC)c43)c3cc(C)c(C)cc32)cc1.[Br-]`: the 50% inhibitory concentration (IC50) was 0.89 µM in assay [1], 1.53 µM in the assay with A549, 0.35 µM with MCF7 [2] and 1.4 µM in the assay on SW480. Further, the “Ratio IC50” value in the assay on MCF7 [3] is recorded as 56.
Take `COc1cc2c(cc1OC)[C@@H]1c3cccc(OC)c3N(C(=O)CCn3c(C)nc4ccccc43)C[C@@H]1C2`: the IC50 (in assay [1]; with A549; with MCF7 [2]; with SW480) was greater than 20 µM throughout.
In the case of `COc1cccc2c1N(C(=O)CCn1c(C)[n+](Cc3ccc(C)cc3)c3ccccc31)C[C@@H]1Cc3ccccc3[C@H]21`, the IC50 in assay [1] turned out to be 2.04 µM; in the assay with A549, 6.27 µM; in the assay on MCF7 [2], 1.57 µM; in the assay on SW480, 1.57 µM.
Regarding `COc1ccc(C(=O)C[n+]2cn(CCC(=O)N3C[C@@H]4Cc5ccccc5[C@@H]4c4cccc(OC)c43)c3cc(C)c(C)cc32)cc1`, the IC50 in assay [1] is 3.16 µM; with A549, 7.53 µM; with MCF7 [2], 2.54 µM; in the assay with SW480, 0.8 µM.
Regarding `COc1cccc2c1N(C(=O)CCn1c[n+](CC(=O)c3ccc4ccccc4c3)c3cc(C)c(C)cc31)C[C@@H]1Cc3ccccc3[C@H]21`, the IC50 is 1.12 µM in assay [1], 1.99 µM in the assay with A549, 1.01 µM in the assay on MCF7 [2] and 1.35 µM in the assay on SW480.
The corresponding values for `COc1cccc2c1N(CCCn1c(C)[n+](CC(=O)c3ccc4ccccc4c3)c3ccccc31)C[C@@H]1Cc3ccc(Br)cc3[C@H]21` are 1.12 µM, 1.61 µM, 0.95 µM and 1.26 µM.
The corresponding values for `COc1ccc(C(=O)C[n+]2c(C)n(CCC(=O)N3C[C@@H]4Cc5ccccc5[C@@H]4c4cccc(OC)c43)c3ccccc32)cc1` are 4.62 µM, 10.6 µM, 3.12 µM and 2.65 µM.
The corresponding values for `COc1cccc2c1N(CCCn1c[n+](Cc3ccc4ccccc4c3)c3cc(C)c(C)cc31)C[C@@H]1Cc3ccc(Br)cc3[C@H]21` are 2.16 µM, 5.62 µM, 0.84 µM and 3.92 µM.
For the compound `COc1cccc2c1N(CCCn1cnc3cc(C)c(C)cc31)C[C@@H]1Cc3ccccc3[C@H]21`, the IC50 (in assay [1]; with A549; with MCF7 [2]; in the assay with SW480) was greater than 20 µM each time.
On to `COc1cccc2c1N(CCCn1c(C)[n+](CC(=O)c3ccc4ccccc4c3)c3ccccc31)C[C@@H]1Cc3ccccc3[C@H]21`, for which the IC50 amounted to 2.01 µM in assay [1], 5.32 µM in the assay on A549, 1.36 µM in the assay with MCF7 [2] and 1.8 µM in the assay with SW480.
The corresponding values for `COc1cc2c(cc1OC)[C@@H]1c3cccc(OC)c3N(CCCn3c(C)nc4ccccc43)C[C@@H]1C2` are greater than 20 µM, greater than 20 µM, greater than 20 µM and greater than 20 µM.
The corresponding values for `COc1cccc2c1N(CCCn1c(C)[n+](Cc3ccc4ccccc4c3)c3ccccc31)C[C@@H]1Cc3ccc(Br)cc3[C@H]21` are 1.08 µM, 1.89 µM, 0.92 µM and 1.28 µM.
The corresponding values for `COc1cccc2c1N(C(=O)CCn1c[n+](CC(=O)c3ccc4ccccc4c3)c3cc(C)c(C)cc31)C[C@@H]1Cc3ccc(Br)cc3[C@H]21` are 1 µM, 1.11 µM, 1.22 µM and 1.83 µM.

One may read the IC50 as the midpoint of a concentration-inhibition curve.

For the origin of these results see ChEMBL document CHEMBL4373640, “Synthesis and antitumor activity of aza-brazilan derivatives containing imidazolium salt pharmacophores” (Medchemcomm, 2019).
